This is an account of results in ChEMBL document CHEMBL3351250, “Modified salicylanilide and 3-phenyl-2H-benzo[e][1,3]oxazine-2,4(3H)-dione derivatives as novel inhibitors of osteoclast differentiation and bone resorption” (J Med Chem, 2014).

Each structure is given as a SMILES string.

Data set [1] can be described thus: Cytotoxicity against mouse RAW264.7 cells assessed as reduction in survival rate after 24 hrs by MTT assay. The format is cell-based. The essentials: (§1)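 Cells at 1 × 10⁴/well in DMEM + 10% FBS, exposed to compounds for 24 h at 37 °C, 5% CO₂. After PBS washes, MTT (0.5 mg/mL in medium) added for 1 h at 37 °C; formazan dissolved in DMSO, absorbance read at 540 nm. Viability expressed as % of DMSO control; CC₅₀ is the concentration giving 50% loss of mean viability (N = 3).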

The nature of data set [2]: Cytotoxicity against mouse RAW264.7 cells assessed as survival rate at 10 uM after 24 hrs by MTT assay. The data set is classed as cell-based. As to conditions: read-out: Activity. The essentials: as §1
In general terms: Formazan colour is commonly taken as a measure of viable cells.

For data set [3], the system named is RAW264.7. The data set is described as follows: Inhibition of RANKL-induced osteoclastogenesis in mouse RAW264.7 cells assessed as TRAP+ multinucleated cells level at 10 uM incubated for 4 days by TRAP staining assay. The format is functional. Details: scale not given: the % may be the effect or the level left. The essentials: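 Cells plated at 1 × 10³ (96-well) or 5 × 10⁴ (48-well) in α-MEM with 10% FBS, 2 mM […], 100 ng/mL recombinant murine RANKL and compound for 4 days; medium changed on day 2. Fixed in acetone/citrate/formaldehyde for 5 min and TRAP-stained. TRAP⁺ cells with >5 nuclei counted by light microscopy, expressed as % of the RANKL-only group.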

The subject of data set [4] is RAW264.7. The data set can be described thus: Inhibition of RANKL-induced osteoclastogenesis in mouse RAW264.7 cells assessed as TRAP+ multinucleated cells level incubated for 4 days by TRAP staining assay. The data set is classed as functional, cell-based. As to conditions: RAW264.7, 96 h. In short, it runs like this:
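RAW264.7 cells in α-MEM with 10% FBS, 2 mM […], 100 ng/mL recombinant soluble murine RANKL and a range of compound concentrations for 4 days, with medium changed on day 2. Cells fixed in acetone/citrate/formaldehyde for 5 min and TRAP-stained. Cells with >5 nuclei counted by light microscopy and expressed as % of RANKL-only; IC50 is 50% inhibition.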

For data set [5], the system named is RAW264.7. The data set is described as follows: Inhibition of RANKL-induced osteoclastogenesis in mouse RAW264.7 cells assessed as reduction in TRAP activity incubated for 4 days by TRAP staining assay. The format is functional, cell-based. As to conditions: RAW264.7, 96 h. In short, it runs like this:
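RAW264.7 cells were RANKL-differentiated (100 ng/mL recombinant soluble murine RANKL in α-MEM/10% FBS, compounds at various concentrations, 4 days, medium changed day 2). TRAP activity was read with 2 mg/mL 4-nitrophenyl phosphate in 0.09 M citrate buffer for 15 min at 37 °C, stopped with 0.1 N NaOH. Expressed as % of RANKL-only; IC50 is 50% inhibition.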

By CC50 is commonly meant the concentration giving 50% cytotoxicity. Take `COc1ccc(C(=O)Nc2ccc(Cl)cc2F)cc1`: in data set [1], the CC50 at 24 h was over 40 µM. Further, the viability at 24 h, 10 µM in data set [2] was determined as 106%. Further, the Activity in the data set on RAW264.7 [3] worked out at 100.4%.
In the same order, the values of `COc1ccc(C(=O)Nc2ccc(-c3ccc(Cl)cc3Cl)cc2F)c(O)c1` are over 40 µM, 102% and 92.5%.
Taken in the same sequence, the figures for `O=C(Nc1ccc(I)cc1F)c1ccccc1O` were 23.3 µM, 96.7% and 70.6%.
In the same order, the values of `O=C(Nc1ccc(F)cc1F)c1ccccc1OCc1ccc(F)cc1F` are over 40 µM, 101% and 97.6%.
Turning to `COc1ccc(C(=O)Nc2ccc(I)cc2F)c(OCc2ccc(F)cc2F)c1`, the CC50 at 24 h in data set [1] is 36.8 µM. Moreover, the viability at 24 h, 10 µM in data set [2] amounted to 104%. Moreover, the Activity with RAW264.7 [3] amounted to 51.3%.
Taken in the same sequence, the figures for `COc1ccc(C(=O)Nc2ccc(Cl)cc2F)c(O)c1` were 32.3 µM, 103% and 23.8%.
Taken in the same sequence, the figures for `O=C(Nc1ccc(I)cc1F)c1ccccc1OCc1ccc(F)cc1F` were 32.6 µM, 85% and 85.5%.
In the same order, the values of `O=C(Nc1ccc(Cl)cc1F)c1ccccc1OCc1ccc(F)cc1F` are over 40 µM, 107% and 74.6%.
Regarding `COc1ccc(C(=O)O)c(O)c1` [4-METHOXYSALICYLIC ACID], the CC50 at 24 h in data set [1] is over 40 µM. Also, in data set [2], the viability at 24 h, 10 µM is 99.4%. For the same compound, the Activity in the data set with RAW264.7 [3] worked out at 79.6%.
With `O=C(O)c1ccccc1O` [SALICYLIC ACID], the CC50 at 24 h in data set [1] is over 40 µM.
`COc1ccc(C(=O)Nc2ccc(F)cc2F)c(O)c1`: the CC50 at 24 h in data set [1] is over 40 µM. In addition, in data set [2], the viability at 24 h, 10 µM came out at 89.7%. In addition, the Activity in the data set with RAW264.7 [3] is on record as 74.9%.
Taken in the same sequence, the figures for `COc1ccccc1C(=O)Nc1ccc(F)cc1F` were over 40 µM, 108% and 89.1%.
Taken in the same sequence, the figures for `COc1ccc2c(=O)n(-c3ccc(F)cc3F)c(=O)oc2c1` were over 40 µM, 90.9% and 67.5%.
As a reminder, the IC50 is the concentration that inhibits the measured activity by half. Consider `O=C(Nc1ccc(Cl)cc1F)c1ccccc1O`, for which, in data set [1], the CC50 at 24 h was 23.2 µM. In data set [2], the viability at 24 h, 10 µM amounted to 93%. For the same compound, the IC50 came out at 10 µM with RAW264.7 [4] and 12.5 µM in the data set with RAW264.7 [5]. In addition, the Activity in the data set on RAW264.7 [3] is reported as 49.4%.
As for `COc1ccc(C(=O)Nc2ccc(Cl)cc2F)c(OC)c1`, in data set [1], the CC50 at 24 h worked out at 13.6 µM. For the same compound, the viability at 24 h, 10 µM in data set [2] was determined as 52.9%. The Activity in the data set on RAW264.7 [3] was 60.2%.
Taken in the same sequence, the figures for `COc1ccc(C(=O)Nc2ccc(F)cc2F)cc1` were over 40 µM, 102% and 73.3%.
In the same order, the values of `O=C(Nc1ccc(F)cc1F)c1ccccc1` are over 40 µM, 105% and 75.2%.
In the same order, the values of `O=C(Nc1ccc(-c2ccc(Cl)cc2F)cc1F)c1ccccc1O` are 27.2 µM, 90.9% and 84.8%.
Take `COc1ccc(C(=O)Nc2ccc(F)cc2F)c(OC)c1`: the CC50 at 24 h in data set [1] is over 40 µM. Moreover, the viability at 24 h, 10 µM in data set [2] was found to be 102%. Moreover, the Activity with RAW264.7 [3] worked out at 93%.
Taken in the same sequence, the figures for `COc1ccc(C(=O)Nc2ccc(F)cc2F)c(OCc2ccc(F)cc2F)c1` were over 40 µM, 106% and 66.2%.
For `COc1ccc(C(=O)Nc2ccc(I)cc2F)c(OC)c1`, the CC50 at 24 h in data set [1] was over 40 µM. Besides, the viability at 24 h, 10 µM in data set [2] amounted to 95%. Moreover, in the data set on RAW264.7 [3], the Activity was found to be 92.4%.
In the same order, the values of `O=C(Nc1ccc(Cl)cc1F)c1ccccc1` are over 40 µM, 105% and 77.9%.
In the same order, the values of `COc1ccccc1C(=O)Nc1ccc(I)cc1F` are over 40 µM, 95.4% and 106.6%.
Taken in the same sequence, the figures for `COc1ccc(C(=O)Nc2ccc(-c3ccc(F)cc3F)cc2F)c(O)c1` were 26.3 µM, 64.5% and 50.1%.
Consider `O=C(Nc1ccc(I)cc1F)c1ccccc1`, for which the CC50 at 24 h in data set [1] is over 40 µM. Also, the viability at 24 h, 10 µM in data set [2] worked out at 105%. Moreover, the Activity in the data set on RAW264.7 [3] was 76.8%.
In the same order, the values of `O=C(Nc1ccc(-c2ccc(Cl)cc2Cl)cc1F)c1ccccc1O` are 29.8 µM, 105% and 91.2%.
Taken in the same sequence, the figures for `COc1ccc(C(=O)Nc2ccc(Cl)cc2F)c(OCc2ccc(F)cc2F)c1` were over 40 µM, 107% and 68.7%.
Regarding `COc1ccccc1C(=O)Nc1ccc(Cl)cc1F`, the CC50 at 24 h in data set [1] was over 40 µM. Besides, the viability at 24 h, 10 µM in data set [2] came to 102%. Besides, the Activity in the data set on RAW264.7 [3] stood at 86%.
As to `COc1ccc(C(=O)Nc2ccc(-c3ccc(Cl)cc3F)cc2F)c(O)c1`, the viability at 24 h, 10 µM in data set [2] worked out at 44.5%. For the same compound, the Activity in the data set with RAW264.7 [3] is 60.6%.
On to `COc1ccc2c(=O)n(-c3ccc(I)cc3F)c(=O)oc2c1`, for which the CC50 at 24 h in data set [1] turned out to be 30.1 µM. The viability at 24 h, 10 µM in data set [2] was 103%. The Activity in the data set on RAW264.7 [3] is 44.4%.
Taken in the same sequence, the figures for `O=c1oc2ccccc2c(=O)n1-c1ccc(F)cc1F` were over 40 µM, 88.8% and 82.5%.
For the compound `O=C(Nc1ccc(F)cc1F)c1ccccc1O`, the CC50 at 24 h in data set [1] stood at 38.4 µM. Further, the viability at 24 h, 10 µM in data set [2] was 76.1%. For the same compound, the Activity in the data set with RAW264.7 [3] is 85.2%.
In the same order, the values of `COc1ccc(C(=O)Nc2ccc(I)cc2F)c(O)c1` are 27.6 µM, 94.4% and 39.4%.
In the same order, the values of `COc1ccc2c(=O)n(-c3ccc(Cl)cc3F)c(=O)oc2c1` are over 40 µM, 100% and 36%.
Taken in the same sequence, the figures for `O=C(Nc1ccc(-c2ccc(F)cc2F)cc1F)c1ccccc1O` were 28.6 µM, 102% and 100.1%.
For `COc1ccc(C(=O)Nc2ccc(I)cc2F)cc1`, the 50% cytotoxic concentration (CC50) at 24 h in data set [1] stood at 32.8 µM. In data set [2], the viability at 24 h, 10 µM was determined as 91.4%. Moreover, the Activity in the data set on RAW264.7 [3] came out at 89.3%.
